Measurements as given in ChEMBL document CHEMBL4371016, “Proline- and Arginine-Rich Peptides as Flexible Allosteric Modulators of Human Proteasome Activity” (J Med Chem, 2019).
The source made the active and inactive calls. The calls are words filed in the database; no cut-off is given here. Residues, ends and D or L forms follow the SMILES beside them.

Assays:
[1] = biological target: Proteasome subunit beta type-6 (Homo sapiens) (UniProt P28072); assay: Positive allosteric modulation of latent human erythrocytes 20S proteasome caspase like activity at 10 uM using Z-LLE-AMC as substrate measured every 1 min up to 60 mins by fluorescence assay relative to control
Sequence of Proteasome subunit beta type-6 (Homo sapiens) (P28072 whole entry, looked up): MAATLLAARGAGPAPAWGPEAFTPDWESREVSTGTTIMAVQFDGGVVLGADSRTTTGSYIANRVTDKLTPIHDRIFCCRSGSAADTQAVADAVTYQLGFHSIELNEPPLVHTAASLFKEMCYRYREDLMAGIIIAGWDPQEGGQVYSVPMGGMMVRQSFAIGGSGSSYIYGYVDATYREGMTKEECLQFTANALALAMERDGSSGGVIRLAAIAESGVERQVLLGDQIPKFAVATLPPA

[2] = biological target: T1, Proteasome Macropain subunit MB1 (Homo sapiens) (UniProt P28074); assay: Positive allosteric modulation of latent human erythrocytes 20S proteasome chymotrypsin like activity at 25 uM using Suc-LLVY-AMC as substrate measured every 2 mins up to 60 mins by fluorescence assay relative to control
T1 sequence (whole entry): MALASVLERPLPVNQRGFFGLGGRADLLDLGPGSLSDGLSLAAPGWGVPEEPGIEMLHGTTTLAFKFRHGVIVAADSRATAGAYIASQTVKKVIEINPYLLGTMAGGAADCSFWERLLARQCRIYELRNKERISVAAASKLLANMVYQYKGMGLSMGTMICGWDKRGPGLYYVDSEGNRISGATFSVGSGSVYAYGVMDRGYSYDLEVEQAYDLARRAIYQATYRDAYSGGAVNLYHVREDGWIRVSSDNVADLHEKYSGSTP

[3] = biological target: T2, 20S proteasome (Homo sapiens) (UniProt P49721+P20618+P28074+P28062+P28065+P28072+P25786+P25787+P25788+P25789+P28066+P60900+O14818+Q8TAA3+P40306+A5LHX3+P49720+P28070+Q99436); assay: Positive allosteric modulation of SDS-activated human erythrocytes 20S proteasome assessed as increase in yeast enolase degradation at 10 uM after 4 hr by SDS-PAGE analysis
[4] = biological target: T2, 20S proteasome (Homo sapiens); assay: Positive allosteric modulation of SDS-activated human erythrocytes 20S proteasome assessed as increase in human alpha-synuclein degradation at 10 uM after 1 hr by SDS-PAGE analysis
[5] = biological target: T2, 20S proteasome (Homo sapiens); assay: Negative allosteric modulation of SDS-activated human erythrocytes 20S proteasome assessed as reduction in human alpha-synuclein degradation at 1 uM after 1 hr by SDS-PAGE analysis
Summary of the method: (§1)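 Human α-synuclein or yeast enolase digested by human 20S activated with 0.01% SDS (20S:substrate 1:100 pmol α-syn, 1:10 pmol enolase) in 20 mM HEPES pH 7.4 at 37 °C for 1 h (α-syn) or 4 h (enolase). DMSO at or below 0.05%. SDS–PAGE (12% or 10%) with Coomassie staining; remaining substrate densitometry as percent of control; at least three experiments, mean ± SEM.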

[6] = biological target: T3, Proteasome component C5 (Homo sapiens) (UniProt P20618); assay: Positive allosteric modulation of latent human erythrocytes 20S proteasome caspase like activity at 10 uM measured every 1 min up to 60 mins by fluorescence assay relative to control
T3 sequence (whole entry): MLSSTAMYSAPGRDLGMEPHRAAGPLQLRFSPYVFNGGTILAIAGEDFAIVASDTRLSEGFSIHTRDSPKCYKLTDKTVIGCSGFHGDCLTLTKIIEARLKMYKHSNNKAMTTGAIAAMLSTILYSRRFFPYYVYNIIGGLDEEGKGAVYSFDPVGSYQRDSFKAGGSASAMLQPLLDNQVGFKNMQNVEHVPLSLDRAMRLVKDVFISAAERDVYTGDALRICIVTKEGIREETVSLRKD

[7] = biological target: T2, 20S proteasome (Homo sapiens); assay: Positive allosteric modulation of SDS-activated human erythrocytes 20S proteasome assessed as increase in yeast enolase degradation at 1 uM after 4 hr by SDS-PAGE analysis relative to control
[8] = biological target: T1, Proteasome Macropain subunit MB1 (Homo sapiens); assay: Positive allosteric modulation of latent human erythrocytes 20S proteasome chymotrypsin like activity using LFP as substrate measured every 2 mins up to 60 mins by fluorescence assay
[9] = biological target: T1, Proteasome Macropain subunit MB1 (Homo sapiens); assay: Negative allosteric modulation of SDS-activated human erythrocytes 20S proteasome chymotrypsin like activity up to 10 uM using LFP as substrate measured every 2 mins up to 60 mins by fluorescence assay
[10] = biological target: T1, Proteasome Macropain subunit MB1 (Homo sapiens); assay: Positive allosteric modulation of latent human erythrocytes 20S proteasome chymotrypsin like activity up to 10 uM using LFP as substrate measured every 2 mins up to 60 mins by fluorescence assay
[11] = biological target: T1, Proteasome Macropain subunit MB1 (Homo sapiens); assay: Negative allosteric modulation of SDS-activated human erythrocytes 20S proteasome chymotrypsin like activity using Suc-LLVY-AMC as substrate measured every 2 mins up to 60 mins by fluorescence assay
Summary of the method: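 1.4 nM CP (0.001 mg/mL) in 50 mM Tris-HCl pH 8.0, activated with 0.005% SDS where stated, otherwise latent. Suc-LLVY-AMC at 100 μM final. AMC fluorescence read every 2 min up to 60 min at 37 °C. Activity relative to DMSO-treated enzyme, from at least three independent replicates. Peptide stocks 10 mM in DMSO.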

[12] = biological target: T2, 20S proteasome (Homo sapiens); assay: Negative allosteric modulation of SDS-activated human erythrocytes 20S proteasome assessed as reduction in human alpha-synuclein degradation at 10 uM after 1 hr by SDS-PAGE analysis
Summary of the method: as §1

[13] = biological target: T1, Proteasome Macropain subunit MB1 (Homo sapiens); assay: Positive allosteric modulation of latent human erythrocytes 20S proteasome chymotrypsin like activity up to 10 uM using LFP as substrate measured every 2 mins up to 60 mins by fluorescence assay
[14] = biological target: T2, 20S proteasome (Homo sapiens); assay: Negative allosteric modulation of SDS-activated human erythrocytes 20S proteasome assessed as reduction in yeast enolase degradation at 1 uM after 4 hr by SDS-PAGE analysis
[15] = biological target: Proteasome Macropain subunit (Homo sapiens) (UniProt P49721); assay: Negative allosteric modulation of SDS-activated human erythrocytes 20S proteasome trypsin like activity at 10 uM using Boc-LRR-AMC as substrate measured every 2 mins up to 60 mins by fluorescence assay
Sequence of Proteasome Macropain subunit (Homo sapiens) (P49721 whole entry): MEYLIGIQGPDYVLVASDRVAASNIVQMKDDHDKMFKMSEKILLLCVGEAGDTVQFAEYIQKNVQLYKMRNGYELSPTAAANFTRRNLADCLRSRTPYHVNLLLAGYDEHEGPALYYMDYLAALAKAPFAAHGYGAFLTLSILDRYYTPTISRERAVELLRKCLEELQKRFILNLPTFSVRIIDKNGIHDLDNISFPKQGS

[16] = biological target: T1, Proteasome Macropain subunit MB1 (Homo sapiens); assay: Positive allosteric modulation of latent human erythrocytes 20S proteasome chymotrypsin like activity at 1 uM using Suc-LLVY-AMC as substrate measured every 2 mins up to 60 mins by fluorescence assay
[17] = biological target: T2, 20S proteasome (Homo sapiens); assay: Negative allosteric modulation of SDS-activated human erythrocytes 20S proteasome assessed as reduction in yeast enolase degradation at 10 uM after 4 hr by SDS-PAGE analysis
[18] = biological target: T3, Proteasome component C5 (Homo sapiens); assay: Negative allosteric modulation of SDS-activated human erythrocytes 20S proteasome caspase like activity at lower concentration using Z-LLE-AMC as substrate measured every 2 mins up to 60 mins by fluorescence assay

CC(C)C[C@H](NC(=O)[C@@H]1CCCN1C(=O)[C@@H]1CCCN1C(=O)[C@@H]1CCCN1C(=O)[C@@H]1CCCN1C(=O)[C@H](CCCNC(=N)N)NC(=O)[C@H](CCCNC(=N)N)NC(=O)[C@@H](N)CCCNC(=N)N)C(=O)N[C@@H](Cc1ccc(O)cc1)C(=O)N[C@@H](C)C(=O)O (H-RRRPPPPLYA-OH)
fold change (FC) [1]: 5 to 7 | fold change (FC) [2]: < 7 | Activity [3]: Active | Activity [4]: Active | Activity [5]: inactive | fold change (FC) [6]: 5 to 7 | Activity [7]: Active | Activity [8]: Dose-dependent effect | Activity [9]: inactive

CC(C)C[C@H](NC(=O)[C@H](Cc1ccc(O)cc1)NC(=O)[C@@H]1CCCN1C(=O)[C@@H]1CCCN1C(=O)[C@@H]1CCCN1C(=O)[C@@H]1CCCN1C(=O)[C@H](CCCNC(=N)N)NC(=O)[C@H](CCCNC(=N)N)NC(=O)[C@@H](N)CCCNC(=N)N)C(=O)N1CCC[C@H]1C(=O)N[C@@H](CCCNC(=N)N)C(=O)N[C@@H](Cc1c[nH]c2ccccc12)C(=O)NCC(=O)O (H-RRRPPPPYLPRWG-OH)
Activity [9]: Active | Activity [10]: inactive

CC(C)C[C@H](NC(=O)[C@H](Cc1ccc(O)cc1)NC(=O)[C@@H]1CCCN1C(=O)[C@@H]1CCCN1C(=O)[C@H](CCCNC(=N)N)NC(=O)[C@@H]1CCCN1C(=O)[C@H](CCCNC(=N)N)NC(=O)[C@H](CCCNC(=N)N)NC(=O)[C@@H](N)CCCNC(=N)N)C(=O)N1CCC[C@H]1C(=O)N[C@@H](CCCNC(=N)N)C(=O)O (H-RRRPRPPYLPR-OH)
Activity [11]: Dose-dependent effect | Activity [12]: Active | Activity [13]: inactive | Activity [14]: inactive | Activity [15]: Active | Activity [16]: Active | Activity [9]: Active | Activity [17]: inactive | Activity [10]: inactive | Activity [18]: Active

CC(C)C[C@H](NC(=O)[C@H](Cc1ccc(O)cc1)NC(=O)[C@@H]1CCCN1C(=O)[C@@H]1CCCN1C(=O)[C@H](CCCNC(=N)N)NC(=O)[C@@H]1CCCN1C(=O)[C@H](CCCNC(=N)N)NC(=O)[C@H](CCCNC(=N)N)NC(=O)[C@@H](N)CCCNC(=N)N)C(=O)N1CCC[C@H]1C(=O)N[C@@H](CCCNC(=N)N)C(=O)N[C@@H](Cc1ccccc1)C(=O)NCC(=O)O (H-RRRPRPPYLPRFG-OH)
Activity [12]: Active | Activity [13]: inactive | Activity [14]: Active | Activity [15]: Active | Activity [16]: Active | Activity [5]: Active | Activity [9]: Active | Activity [17]: Active | Activity [10]: inactive | Activity [18]: Active

CC(C)C[C@H](NC(=O)[C@H](Cc1ccc(O)cc1)NC(=O)[C@@H]1CCCN1C(=O)[C@@H]1CCCN1C(=O)[C@H](CCCNC(=N)N)NC(=O)[C@@H]1CCCN1C(=O)[C@H](CCCNC(=N)N)NC(=O)[C@H](CCCNC(=N)N)NC(=O)[C@@H](N)CCCNC(=N)N)C(=O)N1CCC[C@H]1C(=O)N[C@@H](CCCNC(=N)N)C(=O)N[C@@H](Cc1c[nH]c2ccccc12)C(=O)NCC(N)=O (H-RRRPRPPYLPRWG-NH2)
Activity [13]: inactive | Activity [15]: Active | Activity [9]: Active | Activity [10]: inactive | Activity [18]: Active

CC(C)C[C@H](NC(=O)[C@H](Cc1ccc(O)cc1)NC(=O)[C@H](CCCNC(=N)N)NC(=O)[C@H](CCCNC(=N)N)NC(=O)[C@@H](N)CCCNC(=N)N)C(=O)N1CCC[C@H]1C(=O)N[C@@H](CCCNC(=N)N)C(=O)N[C@@H](Cc1c[nH]c2ccccc12)C(=O)NCC(=O)O (H-RRRYLPRWG-OH)
Activity [11]: Dose-dependent effect | Activity [13]: inactive | Activity [15]: Active | Activity [9]: Active | Activity [10]: inactive | Activity [18]: Active

CC(C)C[C@H](NC(=O)[C@H](Cc1ccc(O)cc1)NC(=O)[C@H](CCCNC(=N)N)NC(=O)[C@H](CCCNC(=N)N)NC(=O)[C@@H](N)CCCNC(=N)N)C(=O)N1CCC[C@H]1C(=O)N[C@@H](CCCNC(=N)N)C(=O)N[C@@H](Cc1ccc(O)cc1)C(=O)N[C@@H](C)C(N)=O (H-RRRYLPRYA-NH2)
Activity [11]: Dose-dependent effect | Activity [12]: Active | Activity [13]: inactive | Activity [14]: inactive | Activity [15]: Active | Activity [16]: Active | Activity [9]: Active | Activity [17]: inactive | Activity [10]: inactive | Activity [18]: Active

N=C(N)NCCC[C@H](NC(=O)[C@H](CCCNC(=N)N)NC(=O)[C@@H](N)CCCNC(=N)N)C(=O)N[C@@H](Cc1ccc(O)cc1)C(=O)N1CCC[C@H]1C(=O)N[C@@H](CCCNC(=N)N)C(=O)N[C@@H](Cc1c[nH]c2ccccc12)C(=O)NCC(=O)O (H-RRRYPRWG-OH)
Activity [13]: inactive | Activity [15]: Active | Activity [9]: Active | Activity [10]: inactive | Activity [18]: Active
